ChEMBL document CHEMBL4396972, “Glycyrrhizic acid derivatives as Dengue virus inhibitors” (Bioorg Med Chem Lett, 2019)
Active and inactive are the calls of the source. The calls are words filed in the database; no cut-off is given here.

Key:
[1] = tested on: dengue virus type 2; experiment: Antiviral activity against DENV2 16681 infected in African green monkey Vero E6 cells assessed as reduction in virus induced cytopathic effect at 10 uM measured after 96 hrs by reverse phase contrast microscopy; format: functional, organism-based; conditions: Vero C1008
In short: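 Vero E6 cells in supporting DMEM infected with DENV2 strain 16681 (MOI 0.01), then treated immediately with compound at 10 μM. After 96 h incubation, cytopathic effect photographed by reverse phase-contrast microscopy and scored semi-quantitatively (−, +, ++, +++) against infected controls.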

[2] = tested on: Vero C1008; experiment: Cytotoxicity against African green monkey Vero E6 cells assessed as reduction in survival rate measured after 48 hrs by MTT assay; format: cell-based; conditions: chlorocebus sabaeus, vero c1008, 48 h
In short: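 MTT viability test on Vero E6 cells in DMEM over a range of compound concentrations. CC50 calculated from survival of treated cells relative to mock cells.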

[3] = tested on: dengue virus type 2; experiment: Antiviral activity against DENV2 16681 infected in African green monkey Vero E6 cells assessed as inhibitory rate of NS4B positive cells measured after 96 hrs incubation by DAPI staining based immunofluorescence method; format: functional, organism-based; conditions: for IC50: Dengue virus, 16681, Vero C1008, 96 h; for inhibition: Vero C1008
In short: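 Vero E6 cells in DMEM, infected with DENV2 strain 16681 at MOI 0.01 and treated with compound (0, 0.1, 1, 10 μM; single 10 μM for screening). After 96 h, immunofluorescence with anti-NS4B antibody and DAPI nuclear counterstain. Infectivity = NS4B-positive cells / DAPI-stained cells. Inhibitory rate = (1 − NS4B-positive % treated / NS4B-positive % mock-treated infected) × 100. IC50 derived from NS4B-positive percentages across concentrations.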

[4] = Therapeutic index, ratio of CC50 for African green monkey Vero E6 cells to IC50 for DENV2 16681 infected in African green monkey Vero E6 cells; format: toxicity, Vero C1008; conditions: read-out: Ratio CC50/IC50
In short: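 TI = CC50/IC50. CC50 comes from the Vero E6 MTT survival test. IC50 comes from the NS4B-positive cell fraction by immunofluorescence in DENV2 16681-infected Vero E6 cells (MOI 0.01, 96 h, 0–10 μM).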

[5] = tested on: dengue virus type 2; experiment: Antiviral activity against DENV2 16681 infected in African green monkey Vero E6 cells assessed as inhibitory rate of NS4B positive cells at 10 uM measured after 96 hrs incubation by DAPI staining based immunofluorescence method; format: functional; conditions: Dengue virus, 16681, Vero C1008, 96 h
In short: (§1)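 Vero E6 cells in DMEM infected with DENV2 strain 16681 at MOI 0.01, treated at once with compound (0, 0.1, 1, 10 μM), 96 h. Immunofluorescence with anti-NS4B antibody and DAPI counterstain. Infectivity taken as NS4B-positive cells over DAPI-stained total cells. Inhibitory rate = (1 − NS4B-positive % treated infected / NS4B-positive % mock-treated infected) × 100.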

[6] = tested on: dengue virus type 2; experiment: Antiviral activity against DENV2 16681 infected in African green monkey Vero E6 cells assessed as inhibitory rate of NS4B positive cells at 1 uM measured after 96 hrs incubation by DAPI staining based immunofluorescence method; format: functional; conditions: Dengue virus, 16681, Vero C1008, 96 h; in short: as §1
[7] = tested on: dengue virus type 2; experiment: Antiviral activity against DENV2 16681 infected in human A549 cells assessed as reduction in virus induced cytopathic effect at 0.1 to 10 uM measured after 120 hrs post infection by light microscopy; format: functional, organism-based
[8] = tested on: dengue virus type 2; experiment: Antiviral activity against DENV2 16681 infected in African green monkey Vero E6 cells assessed as reduction in virus induced cytopathic effect measured after 96 hrs by reverse phase contrast microscopy; format: functional, organism-based; conditions: Vero C1008
In short: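 Vero E6 cells in DMEM infected with DENV2 16681 at MOI 0.01, compound added immediately (screen at 10 μM, then 0, 0.1, 1, 10 μM). Photographed 96 h post infection by phase-contrast microscopy. CPE reduction scored qualitatively (−, +, ++, +++).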

[9] = tested on: dengue virus type 2; experiment: Antiviral activity against DENV2 16681 infected in human A549 cells assessed as inhibitory rate of NS4B positive cells at 0.1 to 10 uM measured after 120 hrs post infection by DAPI staining based immunofluorescence method; format: functional, organism-based

SMILES | inhibition [1] | CC50 [2] [µM] | IC50 [3] [µM] | inhibition [3] | selectivity ratio [4] | inhibition at 10 µM [5] [%] | inhibition at 1 µM [6] [%] | inhibition [7] | inhibition [8] | inhibition [9]
CC[C@H](C)[C@H](NC(=O)[C@H]1O[C@@H](O[C@H]2[C@@H](O[C@H]3CC[C@]4(C)[C@H]5C(=O)C=C6[C@@H]7C[C@@](C)(C(=O)N[C@H](C(=O)O)[C@@H](C)CC)CC[C@]7(C)CC[C@@]6(C)[C@]5(C)CC[C@H]4C3(C)C)O[C@H](C(=O)N[C@H](C(=O)O)[C@@H](C)CC)[C@@H](O)[C@@H]2O)[C@H](O)[C@@H](O)[C@@H]1O)C(=O)O | Active | > 100 | 1.3 | Dose-dependent effect | > 76.3 | 95.7 | 20.2 | Active | Dose-dependent effect | Active
COC(=O)[C@H](CCSC)NC(=O)[C@H]1O[C@@H](O[C@H]2[C@@H](O[C@H]3CC[C@]4(C)[C@H]5C(=O)C=C6[C@@H]7C[C@@](C)(C(=O)N[C@@H](CCSC)C(=O)OC)CC[C@]7(C)CC[C@@]6(C)[C@]5(C)CC[C@H]4C3(C)C)O[C@H](C(=O)N[C@@H](CCSC)C(=O)OC)[C@@H](O)[C@@H]2O)[C@H](O)[C@@H](O)[C@@H]1O | Active | > 100 | 4.5 | Dose-dependent effect | > 22.2 | 66.3 | – | – | Dose-dependent effect | –
